The conditions of series [1]: with PLAC–PEG polymer, compared with PPD colloids; cited from earlier work.
Series [2] can be described thus: Critical aggregation concentration. In kind it is physicochemical. Summed up: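 Colloids were formulated in PBS with 0.01% UP80 and 10 μM of a cholesteryl BODIPY FRET pair (FL C12 donor, 542/563 C11 acceptor; 0.875:0.125) added to the drug stock. They were diluted 10-fold into PBS or serum media and read by fluorescence (excitation 490 nm, acceptor emission 575 nm). Dye-free comparison was by DLS scattering intensity (830 nm laser, 158° detector).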

Consider `CC(=O)O[C@@]12CO[C@@H]1C[C@H](O)[C@@]1(C)C(=O)[C@H](O)C3=C(C)[C@@H](OC(=O)[C@H](O)[C@@H](NC(=O)OC(C)(C)C)c4ccccc4)C[C@@](O)([C@@H](OC(=O)c4ccccc4)[C@H]21)C3(C)C` [docetaxel], for which the drug loading result in series [1] is recorded as “significantly lower drug loading”.
Consider `C[C@]12CC[C@@H]3c4ccc(O)cc4C[C@@H](CCCCCCCCC[S+]([O-])CCCC(F)(F)C(F)(F)F)[C@H]3[C@@H]1CC[C@@H]2O` (stereo partly shown) [fulvestrant], for which, in series [2] (PBS, fluorescence versus light scattering methods), the “measured CAC with or without BODIPY dyes” value is “no difference”. Also, the “critical aggregation concentration (CAC)” value in series [2] (protein-free media, light scattering (Figure S3)) was “low micromolar”; in series [2] (serum-containing media, colloids with 10 μM BODIPY FRET pair, 0.01% UP80, diluted 10-fold, fluorescence intensity), “increased with serum content”.

Source of the values: PMC6474797 (ACS chemical biology, 2019).
